Measurements published in ChEMBL document CHEMBL4118286, “Design, synthesis and evaluation of novel bivalent β-carboline derivatives as multifunctional agents for the treatment of Alzheimer's disease” (Bioorg Med Chem, 2018).
The source made the active and inactive calls. The calls are words filed in the database; no cut-off is given here.

Assays:
[1] = tested on: SH-SY5Y; assay: Neurotoxicity against human SH-SY5Y cells assessed as decrease in cell viability at 1 to 10 uM after 24 hrs by MTT assay; format: toxicity, cell-based
Method in brief: (§1)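 Cytotoxicity assay: SH-SY5Y cells were incubated with compound at 1, 2.5, 5 or 10 μM for 24 h. Viability was determined by MTT and expressed as percent of control, mean ± SD of 3 independent experiments.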

[2] = biological target: Acetylcholinesterase (Electrophorus electricus, UniProt O42275); assay: Inhibition of electric eel AChE using acetylthiocholine iodide as substrate preincubated for 2 mins followed by substrate addition and measured after 2 mins by Ellman's method
[3] = biological target: Amyloid-beta precursor protein (Homo sapiens) (UniProt P05067); assay: Inhibition of self-induced human amyloid beta (1 to 42) aggregation at 25 uM after 24 hrs by thioflavin-T based fluorescence assay relative to control
Method in brief: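 Thioflavin T fluorescence assay of self-induced Aβ1-42 aggregation, with test compound present at 25 μM and resveratrol as the positive control. Inhibition is given in percent as mean ± SD of at least three independent experiments.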

[4] = biological target: Cholinesterase (Equus caballus, UniProt P81908); assay: Inhibition of equine serum BChE using butyrylthiocholine iodide as substrate preincubated for 2 mins followed by substrate addition and measured after 2 mins by Ellman's method
Method in brief: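 Equine serum BuChE (Type VI-S) inhibition measured by the Ellman method. IC50 is the inhibitor concentration giving 50% enzyme inactivation, reported as mean ± SEM of three experiments.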

[5] = Selectivity index, ratio of IC50 for electric eel AChE to IC50 for equine serum BChE
Method in brief: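 Electric eel AChE (Type VI-S) and equine serum BuChE (Type VI-S) were each assayed by the Ellman method, with IC50 as mean ± SEM of three experiments. Selectivity index was calculated as IC50(AChE)/IC50(BuChE).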

[6] = biological target: Cholinesterase (Equus caballus) (UniProt P81908); assay: Potency index, ratio of donepezil IC50 to compound IC50 for equine serum BChE
[7] = tested on: SH-SY5Y; assay: Neuroprotective activity against H2O2-induced oxidative stress in human SH-SY5Y cells assessed as cell viability at 5 uM after 24 hrs by MTT assay (reference value: 57.2%); format: functional; conditions: read-out: Activity
Method in brief: (§2)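 SH-SY5Y cells were treated with H₂O₂ (300 μM) for 24 h, with compound (1 or 5 μM) co-treated. Viability was read by MTT and compared with H₂O₂-only and untreated controls. Data are mean ± SEM of three experiments, each run in triplicate.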

[8] = Neurotoxicity against human SH-SY5Y cells assessed as cell viability at 1 uM after 24 hrs by MTT assay relative to control; format: toxicity, cell-based; conditions: read-out: Activity; method in brief: as §1
[9] = Neurotoxicity against human SH-SY5Y cells assessed as cell viability at 5 uM after 24 hrs by MTT assay relative to control; format: toxicity, cell-based; conditions: read-out: Activity; method in brief: as §1
[10] = tested on: SH-SY5Y; assay: Neuroprotective activity against amyloid beta (1 to 42)-induced neurodegeneration in human SH-SY5Y cells assessed as increase in cell viability at 1 uM after 48 hrs by MTT assay; format: functional, cell-based
Method in brief: (§3)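 SH-SY5Y neuroblastoma cells were exposed to Aβ1-42 (30 μM) for 48 h, with or without compound at 1 or 5 μM. Viability was measured by MTT assay against Aβ1-42-only and untreated controls. Data are mean ± SEM of three experiments, each run in triplicate.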

[11] = tested on: SH-SY5Y; assay: Neuroprotective activity against okadaic acid-induced cell death in human SH-SY5Y cells assessed as cell viability at 1 uM after 24 hrs by MTT assay (reference value: 53.1%); format: functional; conditions: read-out: Activity
[12] = Neurotoxicity against human SH-SY5Y cells assessed as cell viability at 10 uM after 24 hrs by MTT assay relative to control; format: toxicity, cell-based; conditions: read-out: Activity; method in brief: as §1
[13] = tested on: SH-SY5Y; assay: Neuroprotective activity against H2O2-induced oxidative stress in human SH-SY5Y cells assessed as cell viability at 1 uM after 24 hrs by MTT assay (reference value: 57.2%); format: functional; conditions: read-out: Activity; method in brief: as §2
[14] = Neurotoxicity against human SH-SY5Y cells assessed as cell viability at 2.5 uM after 24 hrs by MTT assay relative to control; format: toxicity, cell-based; conditions: read-out: Activity; method in brief: as §1
[15] = tested on: SH-SY5Y; assay: Neuroprotective activity against amyloid beta (1 to 42)-induced neurodegeneration in human SH-SY5Y cells assessed as increase in cell viability at 1 to 5 uM after 48 hrs by MTT assay; format: functional, cell-based; method in brief: as §3
[16] = tested on: SH-SY5Y; assay: Neuroprotective activity against okadaic acid-induced cell death in human SH-SY5Y cells assessed as increase in cell viability at 1 uM after 24 hrs by MTT assay; format: functional, cell-based

Sequence of Cholinesterase (P81908 whole entry): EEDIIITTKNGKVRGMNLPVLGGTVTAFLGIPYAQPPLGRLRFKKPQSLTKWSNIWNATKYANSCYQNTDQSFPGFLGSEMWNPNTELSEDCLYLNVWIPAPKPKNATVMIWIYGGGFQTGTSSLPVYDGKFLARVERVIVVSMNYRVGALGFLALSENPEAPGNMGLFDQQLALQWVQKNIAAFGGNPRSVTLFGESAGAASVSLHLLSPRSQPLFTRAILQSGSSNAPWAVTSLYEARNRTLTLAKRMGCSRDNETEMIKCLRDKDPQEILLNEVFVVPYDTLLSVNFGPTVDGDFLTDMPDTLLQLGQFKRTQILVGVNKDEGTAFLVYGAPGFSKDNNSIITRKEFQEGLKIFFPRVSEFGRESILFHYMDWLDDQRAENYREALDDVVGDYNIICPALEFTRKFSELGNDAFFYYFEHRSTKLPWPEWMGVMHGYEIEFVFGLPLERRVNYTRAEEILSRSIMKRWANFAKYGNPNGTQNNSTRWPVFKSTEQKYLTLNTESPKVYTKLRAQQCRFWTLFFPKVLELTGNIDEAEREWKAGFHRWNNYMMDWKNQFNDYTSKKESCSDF
Sequence of Amyloid-beta precursor protein (Homo sapiens) (P05067 whole entry): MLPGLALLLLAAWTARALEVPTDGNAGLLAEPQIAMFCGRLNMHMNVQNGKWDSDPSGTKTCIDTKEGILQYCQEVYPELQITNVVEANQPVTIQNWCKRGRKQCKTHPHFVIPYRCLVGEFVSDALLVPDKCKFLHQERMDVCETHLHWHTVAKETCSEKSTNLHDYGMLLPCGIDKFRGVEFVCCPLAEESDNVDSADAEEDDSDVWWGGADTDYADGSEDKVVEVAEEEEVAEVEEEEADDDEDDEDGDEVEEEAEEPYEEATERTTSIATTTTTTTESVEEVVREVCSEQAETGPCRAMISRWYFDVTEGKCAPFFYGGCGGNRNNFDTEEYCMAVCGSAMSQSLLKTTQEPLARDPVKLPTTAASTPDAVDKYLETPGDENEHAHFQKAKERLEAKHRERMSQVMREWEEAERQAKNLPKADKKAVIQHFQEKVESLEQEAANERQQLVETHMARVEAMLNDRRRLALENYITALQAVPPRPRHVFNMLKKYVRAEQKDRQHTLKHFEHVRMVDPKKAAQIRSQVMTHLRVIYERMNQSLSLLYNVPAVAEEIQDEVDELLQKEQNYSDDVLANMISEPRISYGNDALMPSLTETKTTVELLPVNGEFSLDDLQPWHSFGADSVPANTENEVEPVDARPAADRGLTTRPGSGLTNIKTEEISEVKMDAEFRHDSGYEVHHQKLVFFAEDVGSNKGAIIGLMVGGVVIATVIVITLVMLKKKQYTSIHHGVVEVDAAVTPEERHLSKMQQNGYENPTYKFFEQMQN
Sequence of Acetylcholinesterase (O42275 whole entry): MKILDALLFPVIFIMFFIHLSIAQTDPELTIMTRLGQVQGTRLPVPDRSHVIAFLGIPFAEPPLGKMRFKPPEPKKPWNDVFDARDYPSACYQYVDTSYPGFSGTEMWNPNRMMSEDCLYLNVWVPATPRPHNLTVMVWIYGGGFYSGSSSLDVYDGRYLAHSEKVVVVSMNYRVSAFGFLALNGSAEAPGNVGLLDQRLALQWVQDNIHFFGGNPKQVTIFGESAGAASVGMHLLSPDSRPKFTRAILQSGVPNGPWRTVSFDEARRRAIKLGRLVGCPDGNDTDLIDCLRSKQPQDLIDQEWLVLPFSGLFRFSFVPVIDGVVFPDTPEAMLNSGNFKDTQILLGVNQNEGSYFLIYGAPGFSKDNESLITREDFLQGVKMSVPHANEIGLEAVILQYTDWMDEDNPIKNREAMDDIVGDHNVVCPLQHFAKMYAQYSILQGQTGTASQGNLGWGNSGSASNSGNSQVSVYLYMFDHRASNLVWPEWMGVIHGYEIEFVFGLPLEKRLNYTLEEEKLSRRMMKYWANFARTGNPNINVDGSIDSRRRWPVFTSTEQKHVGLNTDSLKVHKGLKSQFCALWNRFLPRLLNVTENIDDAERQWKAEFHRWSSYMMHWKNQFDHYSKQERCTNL
Sequence of Cholinesterase (Equus caballus) (P81908 whole entry): as the sequence (P81908 whole entry) above

Structure (SMILES)	IC50 ([2]; read-out: IC50) [µM]	inhibition [3]	IC50 ([4]; read-out: IC50) [µM]	Ratio IC50 [5]	IC50 [2]	IC50 [4]	also measured
COC(=O)c1cc2c3ccccc3n(CCCN3CCN(CCCn4c5ccccc5c5cc(C(=O)OC)nc(C)c54)CC3)c2c(C)n1	11.2	inactive	0.7	16			Activity [1]: Toxic; Ratio IC50 [6]: 4
COC(=O)C1Cc2c([nH]c3ccccc23)C(c2ccccc2)N1C(=O)CN(C)CCN(C)CC(=O)N1C(C(=O)OC)Cc2c([nH]c3ccccc23)C1c1ccccc1 (stereo not drawn)	64	65.1%	14.6	4.4			
COC(=O)C1Cc2c([nH]c3ccccc23)C(C)N1C(=O)CN1CCN(CC(=O)N2C(C(=O)OC)Cc3c([nH]c4ccccc34)C2C)CC1 (stereo not drawn)		50.8%	20.9	inactive	Not Active		
COC(=O)C1Cc2c([nH]c3ccccc23)C(c2ccccc2)N1C(=O)CCCN1CCN(CCCC(=O)N2C(C(=O)OC)Cc3c([nH]c4ccccc34)C2c2ccccc2)CC1 (stereo not drawn)				inactive	Not Active	Not Active	
COC(=O)C1Cc2c([nH]c3ccccc23)C(C)N1 (stereo not drawn)				inactive	Not Active	Not Active	
COC(=O)C1Cc2c([nH]c3ccccc23)CN1C(=O)CCN(C)CCN(C)CCC(=O)N1Cc2[nH]c3ccccc3c2CC1C(=O)OC (stereo not drawn)	25.4	59.2%	27	0.9			
COC(=O)C1Cc2c([nH]c3ccccc23)C(C)N1C(=O)CN(C)CCN(C)CC(=O)N1C(C(=O)OC)Cc2c([nH]c3ccccc23)C1C (stereo not drawn)	39.8	72.3%	9	4.3			Activity [1]: Toxic
COC(=O)C1Cc2c([nH]c3ccccc23)C(C)N1C(=O)CCCN1CCN(CCCC(=O)N2C(C(=O)OC)Cc3c([nH]c4ccccc34)C2C)CC1 (stereo not drawn)	44.2	85.7%	2.8	15.8			viability at 5 µM [7]: 85.5%; viability at 24 h, 1 µM [8]: 98.6%; viability at 24 h, 5 µM [9]: 101%; Activity [10]: Active; viability at 1 µM [11]: 101%; viability at 24 h, 10 µM [12]: 90.8%; viability at 1 µM [13]: 90.4%; viability at 24 h, 2.5 µM [14]: 99.1%
COC(=O)c1cc2c([nH]c3ccccc32)c(C)n1				inactive	Not Active	Not Active	
COC(=O)C1Cc2c([nH]c3ccccc23)C(c2ccccc2)N1 (stereo not drawn)				inactive	Not Active	Not Active	
COC(=O)C1Cc2c([nH]c3ccccc23)CN1 (stereo not drawn)				inactive	Not Active	Not Active	
COC(=O)C1Cc2c([nH]c3ccccc23)CN1C(=O)CN1CCN(CC(=O)N2Cc3[nH]c4ccccc4c3CC2C(=O)OC)CC1 (stereo not drawn)				inactive	Not Active	Not Active	
COC(=O)c1cc2c3ccccc3n(CCCN(C)CCN(C)CCCn3c4ccccc4c4cc(C(=O)OC)nc(C)c43)c2c(C)n1	99.1	inactive	15.4	6.4			
COC(=O)c1cc2c3ccccc3n(CCCCN3CCN(CCCCn4c5ccccc5c5cc(C(=O)OC)nc(C)c54)CC3)c2c(C)n1	11.6	inactive	9.7	1.2			
COC(=O)C1Cc2c([nH]c3ccccc23)C(c2ccccc2)N1C(=O)CCN1CCN(CCC(=O)N2C(C(=O)OC)Cc3c([nH]c4ccccc34)C2c2ccccc2)CC1 (stereo not drawn)	488	41.9%	5.7	85.6			
COC(=O)c1cc2c([nH]c3ccccc32)c(-c2ccccc2)n1				inactive	Not Active	Not Active	
COC(=O)c1cc2c3ccccc3n(CCCN3CCN(CCCn4c5ccccc5c5cc(C(=O)OC)nc(-c6ccccc6)c54)CC3)c2c(-c2ccccc2)n1				inactive	Not Active	Not Active	
COC(=O)c1cc2c3ccccc3n(CCCCN3CCN(CCCCn4c5ccccc5c5cc(C(=O)OC)nc(-c6ccccc6)c54)CC3)c2c(-c2ccccc2)n1				inactive	Not Active	Not Active	
COC(=O)c1cc2c3ccccc3n(CCCCN(C)CCN(C)CCCCn3c4ccccc4c4cc(C(=O)OC)nc(-c5ccccc5)c43)c2c(-c2ccccc2)n1	15.7	71.5%	1.8	8.7			Activity [1]: Toxic
COC(=O)c1cc2c3ccccc3n(CCCN(C)CCN(C)CCCn3c4ccccc4c4cc(C(=O)OC)nc(-c5ccccc5)c43)c2c(-c2ccccc2)n1	147	25.4%	0.8	184			viability at 24 h, 1 µM [8]: 98.2%; viability at 24 h, 5 µM [9]: 93.7%; Activity [15]: inactive; viability at 24 h, 2.5 µM [14]: 93.2%
COC(=O)c1cc2c3ccccc3n(CCCCN(C)CCN(C)CCCCn3c4ccccc4c4cc(C(=O)OC)nc(C)c43)c2c(C)n1	9.6	65.5%	1.5	6.4			Activity [1]: Toxic
COC(=O)C1Cc2c([nH]c3ccccc23)C(C)N1C(=O)CCN(C)CCN(C)CCC(=O)N1C(C(=O)OC)Cc2c([nH]c3ccccc23)C1C (stereo not drawn)	18	82.7%	1.7	10.6			viability at 5 µM [7]: 42.1%; viability at 24 h, 1 µM [8]: 106%; viability at 24 h, 5 µM [9]: 92.4%; Activity [16]: Active; Activity [10]: Active; viability at 1 µM [13]: 100%; viability at 24 h, 2.5 µM [14]: 92.8%
